≈ marks a conversion by molar mass, not a printed value. Calls of active or inactive are those of the source.
Key:
Staphylococcus aureus [1] = assay: Increase in membrane permeability in heterogeneous vancomycin-intermediate resistant Staphylococcus aureus ATCC 700698 at 16 ug/mL using SYTO9 staining by fluorimetric assay; type: functional, organism-based
Staphylococcus aureus [2] = assay: Bactericidal activity against heterogeneous vancomycin-intermediate resistant Staphylococcus aureus ATCC 700698 at 16 ug/ml within 30 mins; type: functional, organism-based
How it was run: (§1)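 Short-duration time-kill of hVISA ATCC 700698 under conditions similar to the membrane assays, without polysorbate-80, with drug at 4, 8 or 16 μg/ml; viable counts as change in log CFU from time zero over 30 min. Bactericidal defined as ≥3 log CFU decrease; detection limit 200 CFU; three independent experiments.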

Staphylococcus aureus [3] = assay: Induction of membrane depolarization in heterogeneous vancomycin-intermediate resistant Staphylococcus aureus ATCC 700698 at 16 ug/mL using DiSC3(5) dye by fluorimetric assay; type: functional, organism-based
Staphylococcus aureus [4] = assay: Antimicrobial activity against heterogeneous vancomycin-intermediate resistant Staphylococcus aureus ATCC 700698; type: functional
Staphylococcus aureus [5] = assay: Bactericidal activity against heterogeneous vancomycin-intermediate resistant Staphylococcus aureus ATCC 700698 assessed as reduction in bacterial count at 16 ug/ml within 30 mins; type: functional; how it was run: as §1
Enterococcus = assay: Antimicrobial activity against vancomycin-resistant Enterococcus; type: functional
Staphylococcus aureus [6] = assay: Antimicrobial activity against vancomycin-intermediate resistant Staphylococcus aureus; type: functional
Staphylococcus aureus [7] = assay: Antimicrobial activity against heterogeneous vancomycin-intermediate resistant Staphylococcus aureus; type: functional
Staphylococcus aureus [8] = assay: Increase in membrane permeability in heterogeneous vancomycin-intermediate resistant Staphylococcus aureus ATCC 700698 using SYTO9 staining by fluorimetric assay; type: functional, organism-based
Staphylococcus aureus [9] = assay: Antimicrobial activity against vancomycin-resistant Staphylococcus aureus; type: functional
Staphylococcus aureus [10] = assay: Induction of membrane depolarization in heterogeneous vancomycin-intermediate resistant Staphylococcus aureus ATCC 700698 using DiSC3(5) dye by fluorimetric assay; type: functional, organism-based
Staphylococcus aureus [11] = assay: Bactericidal activity against heterogeneous vancomycin-intermediate resistant Staphylococcus aureus ATCC 700698 assessed as reduction in bacterial count at 4 ug/ml within 30 mins; type: functional; how it was run: as §1
Staphylococcus aureus [12] = assay: Bactericidal activity against heterogeneous vancomycin-intermediate resistant Staphylococcus aureus ATCC 700698 assessed as reduction in bacterial count at 8 ug/ml within 30 mins; type: functional; how it was run: as §1

SMILES | Activity (Staphylococcus aureus [1]) | Activity (Staphylococcus aureus [2]) | Activity (Staphylococcus aureus [3]) | MIC (Staphylococcus aureus [4]) | log10cfu (Staphylococcus aureus [5]) | MIC (Enterococcus) | MIC (Staphylococcus aureus [6]) | MIC (Staphylococcus aureus [7]) | Activity (Staphylococcus aureus [8]) | MIC (Staphylococcus aureus [9]) | Activity (Staphylococcus aureus [10]) | log10cfu (Staphylococcus aureus [11]) | log10cfu (Staphylococcus aureus [12])
CN[C@H](CC(C)C)C(=O)N[C@H]1C(=O)N[C@@H](CC(N)=O)C(=O)N[C@H]2C(=O)N[C@H]3C(=O)N[C@H](C(=O)N[C@H](C(=O)O)c4cc(O)cc(O)c4-c4cc3ccc4O)[C@H](O)c3ccc(c(Cl)c3)Oc3cc2cc(c3O[C@@H]2O[C@H](CO)[C@@H](O)[C@H](O)[C@H]2O[C@H]2C[C@](C)(N)[C@H](O)[C@H](C)O2)Oc2ccc(cc2Cl)[C@H]1O | inactive | inactive | inactive |  |  |  |  |  |  |  |  |  | 
CN[C@H](CC(C)C)C(=O)N[C@H]1C(=O)N[C@@H](CC(N)=O)C(=O)N[C@H]2C(=O)N[C@H]3C(=O)N[C@H](C(=O)N[C@H](C(=O)O)c4cc(O)cc(O)c4-c4cc3ccc4O)[C@H](O[C@H]3C[C@](C)(N)[C@@H](O)[C@H](C)O3)c3ccc(c(Cl)c3)Oc3cc2cc(c3O[C@@H]2O[C@H](CO)[C@@H](O)[C@H](O)[C@H]2O[C@H]2C[C@](C)(N)[C@@H](O)[C@H](C)O2)Oc2ccc(cc2Cl)[C@H]1O [CHLOROEREMOMYCIN] | inactive | inactive | inactive | 1 µg/mL (≈ 0.628 µM) |  |  |  |  |  |  |  |  | 
CN[C@H](CC(C)C)C(=O)N[C@H]1C(=O)N[C@@H](CC(N)=O)C(=O)N[C@H]2C(=O)N[C@H]3C(=O)N[C@H](C(=O)N[C@H](C(=O)O)c4cc(O)cc(O)c4-c4cc3ccc4O)[C@H](O[C@H]3C[C@](C)(N)[C@@H](O)[C@H](C)O3)c3ccc(c(Cl)c3)Oc3cc2cc(c3O[C@@H]2O[C@H](CO)[C@@H](O)[C@H](O)[C@H]2O[C@H]2C[C@](C)(NCc3ccc(-c4ccc(Cl)cc4)cc3)[C@@H](O)[C@H](C)O2)Oc2ccc(cc2Cl)[C@H]1O [ORITAVANCIN] |  |  |  | 1 µg/mL (≈ 0.558 µM) | >=3 | 0.25 µg/mL (≈ 0.139 µM) | 0.25 µg/mL (≈ 0.139 µM) | 0.25 µg/mL (≈ 0.139 µM) | Dose-dependent effect | 0.25 µg/mL (≈ 0.139 µM) | Dose-dependent effect | >=3 | >=3
